One assay concerns the target Cholinesterase (Homo sapiens, UniProt P06276). Briefly: Ability to inhibit butyrylcholinesterase (BChE), freshly prepared from human plasma. It counts as cell-free.
In assay [1] the target is T1, Cholinesterases; ACHE & BCHE (Homo sapiens) (UniProt P06276+P22303). Description: AChE selectivity = IC50(BChE) / IC50(AChE). Format: protein assay.
Another assay deals with Acetylcholinesterase (Homo sapiens, UniProt P22303). Description: Ability to inhibit acetylcholinesterase (AChE), freshly prepared from human erythrocytes. The method in brief: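 AChE from freshly collected blood: erythrocytes washed five times in isotonic saline, lysed in 9 volumes of 0.1 M Na3PO4 pH 7.4 with 0.5% Triton-X, diluted to final 1:200. Compounds preincubated with enzyme 30 min at room temperature, then with substrate and DTNB 25 min at 37 °C, pH 8.0. Final range 0.3 nM–[…] in half-log steps. IC50 from logit-activity versus log concentration. Four runs.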

The target of assay [2] is T1, Cholinesterases; ACHE & BCHE (Homo sapiens). Briefly: BChE selectivity = IC50(AChE) / IC50(BChE). It counts as protein assay.

A word on the pIC50: it is the IC50 on a negative log10 scale, so that one unit is a factor of ten.

pIC50: −log10 of the molar value.

Acetylcholinesterase, sequence (P22303 whole entry): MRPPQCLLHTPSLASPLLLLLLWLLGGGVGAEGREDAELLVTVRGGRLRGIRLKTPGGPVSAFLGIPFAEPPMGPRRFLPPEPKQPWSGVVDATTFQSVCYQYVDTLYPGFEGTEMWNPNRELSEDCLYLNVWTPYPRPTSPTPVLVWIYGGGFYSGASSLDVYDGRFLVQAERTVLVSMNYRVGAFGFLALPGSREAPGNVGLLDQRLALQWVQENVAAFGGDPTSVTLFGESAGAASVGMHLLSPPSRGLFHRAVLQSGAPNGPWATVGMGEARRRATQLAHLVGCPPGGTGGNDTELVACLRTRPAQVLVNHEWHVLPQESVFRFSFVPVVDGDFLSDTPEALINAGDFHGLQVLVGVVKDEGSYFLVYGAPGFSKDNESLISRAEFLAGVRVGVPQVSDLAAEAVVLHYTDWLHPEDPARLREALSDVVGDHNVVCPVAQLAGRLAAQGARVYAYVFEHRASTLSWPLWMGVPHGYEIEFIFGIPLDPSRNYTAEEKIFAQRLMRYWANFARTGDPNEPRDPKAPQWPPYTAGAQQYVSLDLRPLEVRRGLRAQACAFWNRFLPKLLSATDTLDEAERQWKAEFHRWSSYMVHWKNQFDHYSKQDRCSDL
T1 sequence (P06276 whole entry, looked up): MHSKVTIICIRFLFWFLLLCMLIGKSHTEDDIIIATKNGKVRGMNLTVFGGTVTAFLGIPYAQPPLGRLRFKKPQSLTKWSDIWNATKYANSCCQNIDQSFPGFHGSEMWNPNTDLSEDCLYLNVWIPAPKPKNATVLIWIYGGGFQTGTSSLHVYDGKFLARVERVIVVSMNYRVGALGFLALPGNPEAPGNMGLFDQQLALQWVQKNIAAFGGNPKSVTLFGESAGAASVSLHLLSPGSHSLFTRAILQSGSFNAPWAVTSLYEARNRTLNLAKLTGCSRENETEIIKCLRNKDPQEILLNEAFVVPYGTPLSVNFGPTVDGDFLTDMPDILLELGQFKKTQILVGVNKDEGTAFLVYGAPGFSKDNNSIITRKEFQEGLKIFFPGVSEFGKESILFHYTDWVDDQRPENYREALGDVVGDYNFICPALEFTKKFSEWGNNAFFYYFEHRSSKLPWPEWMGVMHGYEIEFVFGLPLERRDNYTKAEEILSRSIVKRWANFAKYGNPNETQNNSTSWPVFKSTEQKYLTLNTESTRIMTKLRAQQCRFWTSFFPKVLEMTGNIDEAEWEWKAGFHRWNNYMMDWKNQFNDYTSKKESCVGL
T1 sequence (P22303 whole entry, looked up): as the sequence (P22303 whole entry) above
Cholinesterase, sequence (P06276 whole entry): as the sequence (P06276 whole entry, looked up) above

For `Cc1ccccc1NC(=O)Oc1ccc2c(c1)[C@]1(C)CCNC1N2C` (some centres not stated), the results for the pIC50 against Cholinesterase and against Acetylcholinesterase were 5.66 and 7.77, respectively. Further, the Selectivity in assay [1] was 127.

As for `Cc1ccccc1NC(=O)Oc1ccc2c(c1)[C@]1(C)CCN(C)C1N2Cc1ccccc1` (some centres not stated), the results for the pIC50 against Cholinesterase and on Acetylcholinesterase were 6.22 and 7.00, respectively. In assay [1], this molecule yielded a Selectivity of 6.

On to `CC(C)c1ccc(NC(=O)Oc2ccc3c(c2)[C@]2(C)CCNC2N3C)cc1` (some centres not stated), for which the pIC50 was 8.08 at Cholinesterase and 6.49 on Acetylcholinesterase. The Selectivity in assay [2] turned out to be 39.

Take `CC(C)c1ccc(NC(=O)Oc2ccc3c(c2)[C@]2(C)CCN(CCc4ccccc4)C2N3C)cc1` (some centres not stated): the pIC50 was 8.22 against Cholinesterase and < 4.52 on Acetylcholinesterase.

As to `Cc1ccccc1NC(=O)Oc1ccc2c(c1)[C@]1(C)CCN(Cc3ccccc3)C1N2Cc1ccccc1` (some centres not stated), the pIC50 is 6.19 against Cholinesterase and 5.75 on Acetylcholinesterase. Further, in assay [2], the Selectivity worked out at 3.

In the case of `Cc1ccccc1NC(=O)Oc1ccc2c(c1)[C@]1(C)CCNC1N2` (some centres not stated), the pIC50 on Cholinesterase is 6.40; at Acetylcholinesterase, 6.55. Also, the Selectivity in assay [1] amounted to 1.

Consider `CC(C)c1ccc(NC(=O)Oc2ccc3c(c2)[C@]2(C)CCN(Cc4ccccc4)C2N3Cc2ccccc2)cc1` (some centres not stated), for which the pIC50 against Cholinesterase was 6.88; against Acetylcholinesterase, < 4.52. Besides, the Selectivity in assay [2] was > 227.

`Cc1ccccc1NC(=O)Oc1ccc2c(c1)[C@]1(C)CCN(C)C1N2C` (some centres not stated) had a pIC50 against Acetylcholinesterase of 7.99.

Consider `CC(C)c1ccc(NC(=O)Oc2ccc3c(c2)[C@]2(C)CCN(C)C2N3Cc2ccccc2)cc1` (some centres not stated), for which the pIC50 at Cholinesterase is 7.07; at Acetylcholinesterase, 4.89. In assay [2], this molecule gave a Selectivity of 152.

Take `Cc1ccccc1NC(=O)Oc1ccc2c(c1)[C@]1(C)CCN(C)C1N2` (some centres not stated): the pIC50 was 5.84 against Cholinesterase and 7.40 on Acetylcholinesterase. This molecule also showed a Selectivity in assay [1] of 36.

In the case of `Cc1ccccc1NC(=O)Oc1ccc2c(c1)[C@]1(C)CCN(CCc3ccccc3)C1N2C` (some centres not stated), the pIC50 against Cholinesterase is 5.75; on Acetylcholinesterase, 6.26. Further, in assay [1], the Selectivity stood at 3.

`CN1CC[C@@]2(C)c3cc(OC(=O)Nc4ccccc4)ccc3N(C)C12` (some centres not stated) had a Selectivity in assay [1] of 65.

`CC(C)c1ccc(NC(=O)Oc2ccc3c(c2)[C@]2(C)CCNC2N3)cc1` (some centres not stated): the figures for the pIC50 against Cholinesterase and against Acetylcholinesterase were 9.00 and 6.96, respectively. In assay [2], the Selectivity is 110.

As for `CC(C)c1ccc(NC(=O)Oc2ccc3c(c2)[C@]2(C)CCN(C)C2N3)cc1` (some centres not stated), the figures for the pIC50 on Cholinesterase and at Acetylcholinesterase were 7.11 and 5.69, respectively. For the same molecule, the Selectivity in assay [2] came out at 26.

These data come from ChEMBL document CHEMBL1132219, “Synthesis of novel phenserine-based-selective inhibitors of butyrylcholinesterase for Alzheimer's disease” (J Med Chem, 1999).
